Test results as given in ChEMBL document CHEMBL1142228, “Alternative chemical modifications reverse the binding orientation of a pharmacophore scaffold in the active site of macrophage migration inhibitory factor” (J Biol Chem, 2007).

These compounds were tested against Transcription factor p65 (Mus musculus) (UniProt Q04207) (assay: Inhibition of NF-kappaB activation in LPS-induced mouse RAW264.7 cells by electrophoretic mobility shift assay). Details: not given.
Chain of Transcription factor p65 (Mus musculus) (Q04207 whole entry, looked up): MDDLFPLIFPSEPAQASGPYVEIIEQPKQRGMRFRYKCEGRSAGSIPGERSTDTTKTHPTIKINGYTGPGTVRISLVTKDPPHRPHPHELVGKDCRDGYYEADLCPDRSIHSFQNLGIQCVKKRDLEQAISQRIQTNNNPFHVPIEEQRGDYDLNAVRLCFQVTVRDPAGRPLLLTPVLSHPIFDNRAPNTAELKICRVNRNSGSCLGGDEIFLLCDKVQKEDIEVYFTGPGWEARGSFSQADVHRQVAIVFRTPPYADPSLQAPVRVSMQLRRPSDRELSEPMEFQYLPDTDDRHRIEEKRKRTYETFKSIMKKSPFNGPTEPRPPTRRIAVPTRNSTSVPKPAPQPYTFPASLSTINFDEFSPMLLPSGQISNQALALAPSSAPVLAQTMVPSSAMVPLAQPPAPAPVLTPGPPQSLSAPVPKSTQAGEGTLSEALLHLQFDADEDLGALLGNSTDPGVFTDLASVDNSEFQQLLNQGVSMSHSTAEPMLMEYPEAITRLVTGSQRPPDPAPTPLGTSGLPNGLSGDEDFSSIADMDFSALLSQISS
In the case of `O=C(O/N=C/c1ccc(O)cc1)C1CCCCC1`, the Activity is reported as “Dose-dependent effect”.

Each compound was assayed on Mus musculus (assay: Increase in survival rate in cecal ligation and puncture-induced peritonitis mouse model administered twice a day after 24 hrs of sepsis induction at 3.5 mg/kg, ip for 3 days). Details: route intraperitoneal.
Type: functional
Method in brief: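 Mice anaesthetised with ketamine 100 mg/kg plus xylazine 8 mg/kg im. Cecum ligated below the ileocecal valve and punctured once with a 22-gauge needle. Post-surgery: Premaxin 0.5 mg/kg sc and saline 20 ml/kg sc. Dosing ip in 20% aqueous DMSO vehicle began 24 h post-CLP, twice daily for 3 days. n = 13 per group; survival followed 2 weeks.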
Compound `O=C(O/N=C/c1ccc(O)cc1)C1CCCCC1` has a survival at 3.5 mg/kg of 70%.

What follows are compounds tested against T1, Macrophage migration inhibitory factor (Homo sapiens, UniProt P14174) (assay: Inhibition of MIF-mediated dopachrome tautomerase activity). Details: not given.
T1 sequence (P14174 whole entry): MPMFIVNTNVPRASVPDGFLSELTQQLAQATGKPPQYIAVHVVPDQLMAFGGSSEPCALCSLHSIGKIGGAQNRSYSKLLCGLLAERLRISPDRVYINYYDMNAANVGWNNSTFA
Method in brief: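 l-Dopachrome methyl ester substrate (2.4 mm prepared stock, from sodium periodate oxidation of l-3,4-dihydroxyphenylalanine methyl ester) added to recombinant MIF (50 nm) in 50 mm potassium phosphate, pH 6, 0.5 mm EDTA at room temperature.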
Compound `O=C(O/N=C/c1ccc(O)cc1)C1CCCC1` has an IC50 of 4 µM. `CC(C)C(=O)O/N=C/c1ccc(O)cc1` was tested, and the IC50 was 25 µM. Compound `CC(C)(C)CC(=O)O/N=C/c1ccc(O)cc1` has an IC50 of 7 µM. For `O=C(O/N=C/c1ccc(O)cc1)c1ccccc1`, the IC50 was 7 µM. For `CC(=O)O/N=C/c1ccc(O)cc1`, the IC50 was 147 µM. `O=C(O/N=C/c1ccc(O)cc1)C1CC=CCC1` (stereo not drawn) showed an IC50 of 3.4 µM. In the case of `CCCCC(=O)O/N=C/c1ccc(O)cc1`, the IC50 is reported as 14.5 µM. With `O=C(CCC1CCCCC1)O/N=C/c1ccc(O)cc1` the IC50 was 3 µM. Compound `CC(C)(C)C(=O)O/N=C/c1ccc(O)cc1` has an IC50 of 113 µM. For `O=C(O/N=C/c1ccc(O)cc1)C1CCC1`, the IC50 was 11 µM. `CC(C)CC(=O)O/N=C/c1ccc(O)cc1` showed an IC50 of 7 µM.
